Screening results as filed in PubChem BioAssay.
Rtt109 HAT inh: blocks Candida albicans Rtt109/Vps75 acetyltransferase activity | AID 540336 | inhibition, % at 34.9 µM | purified Rtt109/Vps75, ThioGlo CoA-SH fluorescence, 4 h | actives 0.16% (n = 330,000);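 active means inhibition of at least 50% in every replicate; inconclusive means best replicate reaches 50% inhibition but some replicates fall short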
Target sequence (Q5AAJ8 whole entry, looked up): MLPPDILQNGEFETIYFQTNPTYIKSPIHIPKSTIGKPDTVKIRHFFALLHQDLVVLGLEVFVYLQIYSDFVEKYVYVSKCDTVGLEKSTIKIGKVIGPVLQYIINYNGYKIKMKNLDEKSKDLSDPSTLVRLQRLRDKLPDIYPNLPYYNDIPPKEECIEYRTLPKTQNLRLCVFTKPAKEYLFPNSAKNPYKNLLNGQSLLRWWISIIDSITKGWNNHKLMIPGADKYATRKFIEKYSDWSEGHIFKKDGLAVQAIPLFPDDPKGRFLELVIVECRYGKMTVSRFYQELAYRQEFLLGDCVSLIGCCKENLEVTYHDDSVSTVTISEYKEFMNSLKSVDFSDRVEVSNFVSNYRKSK
miR122 inh: miR-122 inhibition in Huh7 cells. Huh7 miR-122 Renilla luciferase sensor, 48 h; neutral wells = 0, positive control = 100. actives 0.3% (n = 340,000). activation (reporter increase), % at 12.5 µM. AID 602342;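 active means mean replicate activation score at least 90 and every replicate individually at or above 90; inconclusive means only one of the two criteria met; inactive means neither criterion met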;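 further: higher luciferase means less miR-122 activity so hits act as miR-122 inhibitors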
Cneo AK release: causes C. neoformans cell lysis. AID 651654. actives 0.2% (n = 360,000). adenylate kinase release luminescence, 4 h; normalised: neutral wells 0, clomiphene wells 100. lysis activity, % at 15 µM;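 active means mean lysis activity across replicates of at least 80%, whatever share of replicates individually reach that level; inactive means mean lysis activity below 80%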
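Signal: Adenylate kinase release luminescence | Assay system: Log-phase Cryptococcus neoformans yeast cells | Input: Cells at 5 × 10^6 per mL | Buffer or medium: Fresh YPD growth medium | Compound: Single dose | Schedule: Static 4 h at 37 °C with compound, 1 h detection | Controls: Clomiphene | Read-out: Luminescence rise reflecting yeast cell lysis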
GSIS activator: primary screen for activators of insulin secretion dependent on glucose, INS-1E cells, GLuc reporter luminescence. INS-1E GLuc reporter insulin secretion, 2-3 h. activation, % at 16.6 µM. actives 0.61% (n = 370,000);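 active means lowest replicate activation of at least 40%, so every replicate reaches that level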;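 further: 0% = median of neutral control wells and 100% = median of IBMX positive control wells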
HIV Env fusion: HIV envelope-mediated fusion inhibition | inhibition, % at 12.3 µM | HeLa-JRFL Env/CEM21 cell fusion, luciferase | actives 1.1% (n = 360,000);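 active means mean replicate inhibition score of at least 50 and every replicate individually at or above 50; inconclusive means only one of the two criteria met; inactive means mean below 50 and not all replicates reaching 50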;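 further: 0% = plate neutral controls and 100% = maraviroc near 300 nM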
dFosB act-1: enhances mouse delta FosB homodimer DNA binding | P13346 | purified delta FosB, TAMRA-CDK5 oligo fluorescence polarization; percent of positive-control signal above neutral wells | activation, % at 25 µM | actives 0.99% (n = 340,000) | AID 493131;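 active means mean activation above about 17%, with every replicate also reaching it, limit read from the data, passing the limit was not always enough; inconclusive means only one of the two conditions met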
dFosB act-2: delta FosB (mouse) homodimer activation. activation, % at 24.9 µM. 2,400 tested, under 10 active. AID 588690. shares compounds with dFosB act-1. purified delta FosB, TAMRA-CDK5 oligo fluorescence polarization; normalised: neutral wells 0, positive control 100;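 active means highest replicate activation at or above 34% and every replicate reaching that threshold; inconclusive means meets only one of the two criteria; inactive means meets neither criterion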;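 further: higher polarization means more probe DNA bound by delta FosB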
* = called active by the depositor; ? = inconclusive; / = no result shown; [ ] = dose if it differs, or a comment. Only some compounds are listed: those with a hit (about 2.4% of all), similar ones and a draw of the others.

SMILES	Rtt109 HAT inh	miR122 inh	Cneo AK release	GSIS activator	HIV Env fusion	dFosB act-1	dFosB act-2
CCN1/C(=C\c2ccc3cc(C)ccc3[n+]2CC)Sc2cc(C)c(C)cc21	?	-7	-6	-39	23	1	/
O=C(Nc1cc(N2CCOCC2)ncn1)NC1(C(F)(F)F)Oc2ccccc2O1	1	-2	-1	/	?	33*	-3
CC(OC(=O)c1cccc(-n2cnnn2)c1)C(=O)Nc1ccc(F)c(F)c1F (configuration not stated)	1	-1	0	-7	-4	30*	-1
CCN1/C(=C\C=C(C(C)=O)C(C)=O)Sc2ccccc21	-6	/	/	-24	-3	-12	/
C[C@@H]1CCCCO[C@@H](CN(C)C(=O)c2ccccc2)[C@H](C)CN([C@H](C)CO)C(=O)c2cc(NC(=O)CCCN(C)C)ccc2O1	/	-9[16.7 µM]	/	19	2[16.7 µM]	/	/
NC(=O)CC(NC(=O)c1ccccc1)c1ccc(NCCOc2ccccc2)c([N+](=O)[O-])c1 (configuration not stated)	-1	-5	-4	-3	-3	26*	2
Cc1cccc(NC(=O)CCc2nc3sc4c(c3c(=O)[nH]2)CCCC4)c1	-7	/	/	0	-4	20*	3
CC(C)C[C@H]1CN([C@@H](Cc2ccc(O)cc2)CN2CCC[C@@H]2CN2C(=S)NC[C@@H]2Cc2ccccc2)C(=S)N1CC1CCCCC1	/	-1	0	24	31	/	/
CCn1c(C)nc2cc(C(=O)N/N=C/c3ccc(O)c(O)c3O)ccc21	19	/	/	7	22	-12	/
Nc1nc(CSC(=S)N2CCN(c3ccccc3)CC2)nc(Nc2ccc(F)cc2)n1	6	/	0	-24	26	47*	5
Cc1ccccc1OCc1nnc(SCC(=O)Nc2ccc3nc(SCC(=O)Nc4ccccc4)sc3c2)n1C	6	/	/	-1	-19	20*	2
COc1ccc(-c2cc(C(F)F)n3ncc(C(=O)Nc4cccc(S(=O)(=O)N5CCOCC5)c4)c3n2)cc1	0	/	/	0	3	33*	2
O=C1NC(c2ccccc2Cl)Nc2ccccc21 (configuration not stated)	-5	12	3	/	-246	-3	/
O=C(CSc1nnnn1-c1ccccc1)Nc1nsc(-c2ccc(Cl)cc2)n1	-10	-4	/	/	/	58*	2
CCOC(=O)c1c(C)[nH]c(C(=O)OCC(=O)Nc2cc(C)c(Cl)cc2OC)c1C	-10	4	3	/	-35	45*	1
COC(=O)[C@@]1(CCS(=O)(=O)c2ccccc2)COC(c2ccc(OCCCO)cc2)=N1	/	/	25	/	8[16.7 µM]	/	/
COc1cccc(S(=O)(=O)Nc2ccc3c(c2)[C@@H]2C[C@@H](CC(=O)NCc4ccc(Cl)cc4)O[C@@H](CO)[C@@H]2O3)c1	/	74[16.7 µM]	2	-22	-21[16.7 µM]	/	/
C[C@H](CO)N1C[C@H](C)[C@H](CN(C)S(=O)(=O)c2ccc(Cl)cc2)Oc2ccc(NC(=O)NC3CCCCC3)cc2CC1=O	/	-9[16.7 µM]	0	-7	27[16.7 µM]	/	/
O=S(=O)(Nc1ccc2c(c1)nc1n2CCN(Cc2ccccc2)C1)c1ccc(F)cc1	5	-9	-2	/	-22	-1	/
COc1ccc(CC(=O)Nc2ccc(-c3nnc(-c4ccccc4)o3)cc2)cc1OC	5	5	-1	9	/	120*	-7
CSc1ccccc1NC(=O)Nc1cccc(Cl)c1Cl	7	3	0	/	-82	26*	0
CC1C(=O)Nc2ccccc2N1C(=O)c1ccc(O)cc1 (configuration not stated)	-3	-6	-1	17	14	0	/
CCCNC(=O)N1CC2(CN(C(=O)c3cccnc3)C2)c2c([nH]c3cc(OC)ccc23)[C@@H]1CO	/	/	/	18	/	/	/
Cc1ccc(C2=NOC3(CC(=O)N(c4ccc(C)cc4)C3=O)C2)cc1 (configuration not stated)	5	/	/	1	3	29*	5
Cc1cccc(NC(=O)C2(C)CC3c4ccccc4C2c2ccccc23)c1 (configuration not stated)	-19	-1	0	12	/	29*	5
SMILES	Rtt109 HAT inh	miR122 inh	Cneo AK release	GSIS activator	HIV Env fusion	dFosB act-1	dFosB act-2
C[C@H](CO)N1C[C@H](C)[C@@H](CN(C)C(=O)c2ccccc2)OCCCC[C@H](C)Oc2ccc(NC(=O)C3CCCCC3)cc2C1=O	/	16[16.7 µM]	1	-9	-7[16.7 µM]	/	/
CCOc1ccc(NC(=O)c2ccc(NC(=O)Cc3n[nH]c(=O)c4ccccc34)cc2)cc1	-6	-9	-1	12	24	111*	-7
CC(C)C[C@H]1CN([C@@H](CC(C)C)CN2CCCC2CN2C(=S)NC[C@@H]2Cc2ccc(O)cc2)C(=S)N1CCc1ccccc1 (some centres not stated)	0	-11	11	-11	2	25*	3
O=C(Nc1ccc(NS(=O)(=O)c2ccccc2)cc1)c1ccc(Cl)cc1	10	12	-3	7	-17	26*	1
C[C@H]1CN([C@@H](C)CO)C(=O)c2cc(-c3ccc(C(=O)N(C)C)cc3)cnc2O[C@@H]1CN(C)C(=O)CN(C)C	/	10[16.7 µM]	1	-3	-28[16.7 µM]	/	/
CCOc1ccccc1NC(=O)c1cc(C(=O)c2cc(Br)ccc2O)coc1=N	6	/	/	-8	-3	33*	4
COc1ccc(C(=O)Nc2ccc(-c3nnn(CC(=O)N4CCN(C(=O)c5ccco5)CC4)n3)cc2)cc1	-9	/	/	11	-34	68*	-1
COc1ccc(CCNC(=O)c2nnn(CC(=O)Nc3c(C)cc(C)cc3C)c2N)cc1OC	-26	-7	-1	-5	-4	80*	3
CCCOc1ccc(C2c3c(oc4cc(C)c(C)cc4c3=O)C(=O)N2CCCN(C)C)cc1 (configuration not stated)	20	-3	-2	-7	-9	28*	2
O=C(Cc1ccncc1)Nc1ccc2c(c1)[C@@H]1C[C@H](CC(=O)N3CCCCC3)O[C@@H](CO)[C@@H]1O2	/	3[16.7 µM]	16	-26	5[16.7 µM]	/	/
Cc1ccc(CCNC(=O)CCNS(=O)(=O)c2ccc3c(c2)c(=O)n(C)c(=O)n3C)cc1	6	-3	-1	-11	-30	-11	/
Cc1ccc(C(=O)N/N=C/c2ccc(-c3ccccc3[N+](=O)[O-])o2)cn1	-18	/	/	3	33	2	/
COc1ccc2oc(-c3ccc(C)c(NC(=O)c4ccc(N5CCOCC5)c([N+](=O)[O-])c4)c3)nc2c1	8	/	-2	/	-182	22*	3
CC(c1ccccc1C(O)c1ccccc1)N(C)C (configuration not stated)	-3	/	0	21	/	-4	/
COC(=O)c1ccc(Nc2ncnc3c2cnn3-c2cccc(C)c2)cc1	-18	-1	2	0	-10	45*	-2
CC(/C=N/n1c(-c2ccccn2)n[nH]c1=S)=C\c1ccccc1	/	-3	0	/	-8	/	/
